Measured values taken from the EternaBench riboswitch data.

Tested on: MS2 coat protein
Test: apparent Kd, MS2 coat protein; higher = weaker binding; RNA-MaP array; FMN 200 µM where present
Outline: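 The apparent Kd is reported as the median of filtered per-cluster binding-curve fits. To get these curves, designs transcribed by stalled E. coli RNA polymerase on Illumina sequencing-chip clusters were titrated with SNAP-549-labelled MS2 coat protein from 0.7 or 1.5 nM, doubling to 3 µM. Titrations were run without and then with constant ligand in 100 mM Tris-HCl pH 7.5, 80 mM KCl, 4 mM MgCl2, BSA, DTT, yeast tRNA and Tween-20, and green signal was normalised to red-channel RNA signal and control-cluster median Fmax.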

[1] = designed as: ON switch for flavin mononucleotide, no ligand
[2] = ligand present: flavin mononucleotide, designed as: ON switch for flavin mononucleotide
[3] = designed as: OFF switch for flavin mononucleotide, no ligand
[4] = ligand present: flavin mononucleotide, designed as: OFF switch for flavin mononucleotide

Sequence | apparent Kd [1] [nM] | apparent Kd [2] [nM] | apparent Kd [3] [nM] | apparent Kd [4] [nM]
CGUAGGAUGCAGAAGGCAUGAACAUGAGGAUCACCCAUGUCAAAAUACAUGAGGAUAUGCAUCCUACGAAAAGUGCGAAAGCAC | 4.62 | 4.3 |  | 
AGCUGUGGCCGAGGAUAUCUACCUUCAAUAACCGAAAUAUAAUCGGACAUGAGGAUCACCCAUGUAGAGAAGGCGGUCUCAGCA |  |  | 14.8 | 96.2
ACGUUUUAUGCAGGAUAUUGACAUAUAUUUAAACAAGAAGGGCAUUACAUGAGGAUCACCCAUGUUAUCAUGGUAUUUAAGUUC |  |  | 64.1 | 63.2
GUACUGUAGUGAGGAUAUACGAGAACGAUAGUUCGGCGAUCCAUAUAUACAUGAGGAUCACCCAUGUAGAAGGCACUUCAGUAC |  |  | 9.3 | 108
CUCAUGUGAGGAUAUCAGUAGUAAAAAAAAAAAAUUACUACUGAGAAGGCACAUGAGGAUCACCCAUGUGACUU |  |  | 34.8 | 30.6
GUAUAUAUUACAUGAGGAUCACCCAUGUCAGAACGGGUAAUCAGAAGGUAUUAUUAGAGAAAGAGUAAGGAUAUGAUUAUAUAC | 622 | 181 |  | 
UUGGUUGUCGUAGGAUAUGGAGGAUAUUCCUACAUGAGGAUCACCCAUGUUCGCAUGGAAGAAGGCCAGAAGGACGAUGACCAU | 10.4 | 4.38 |  | 
UGGCACUAGGGAGGAUAUGGGAAGAUACAUGAGGAUCACCCAUGUUUAAGAAUGCCGAGAGGCAACUAGAAGGCCCUAGUACCU | 486 | 19.3 |  | 
UUGUUACAUGAGGAUCACCCAUGUGAGGAUAUGGUUCAGUACUGUCAUGUCGCGUACUCCAGAAGGCACAUGUU |  |  | 89.7 | 209
GUAACUUAUGUCAGGAUAUUACACGCAUUGCGUGGUGAGAAGGGACAUGAGGAUCACCCAUGUCCGGAUGCGGG |  |  | 39.8 | 62.6
GGCUGCGUUGUGAAGGAUAUCCGCGUCUGGACAUGAGGAUCACCCAUGUAUGCUUGGAUCGUGCCGGAGAAGGUCACGAAUGAUU | 34.5 | 15.9 |  | 
GUAGCUAUCGCAGGAUAUUCAUACCGGAAACGGACAUGAGGAUCACCCAUGUGGCGAAAGCCUUGGGAGAAGGCCGAUAGCUAC | 1160 | 789 |  | 
CUGACCUGUGUCAGGAUAUCGUUUGCCAUUGUGACUGAGAAGGGACAUGAGGAUCACCCAUGUCGAGCGACGGG |  |  | 28.4 | 35.6
AAAACAGAUGGAGGAUAUAGUGUAUGGGCCGUAACGGGAGUAUCGCGCAGACUAGAAGGCCAUUUACAUGAGGAUCACCCAUGU | 164 | 56.5 |  | 
UUGGUUGUCGUAGGAUAUGUAGGAUAUUCCUACAUGAGGAUCACCCAUGUUCGCAUGGAAGAAGGACAGAAGGACGAUGACCAC | 850 | 9.19 |  | 
GCCGAAAAUGUGAGGAUAUACCUAUGGAAACAUAGGUAGAAGGCACAUGAGGAUCACCCAUGUGUUUCAACGGC |  |  | 21.5 | 107
GUGAACCGUAGGUCGUUGGCUGCACAGGAUAUGAAGGCGUACAUGAGGAUCACCCAUGUUCCCUAUCAGAAGGGUGACAGGAAA | 6.81 | 5.41 |  | 
UAUAUAUAGUAAGGAUAUGUAUUUGUUUUAUAAACAGAAGGUACUGACAUGAGGAUCACCCAUGUUUUAGUGUGGGCAUGUAGA |  |  | 39.5 | 41.4
UAGGACUACGUAGGAUAUGUAGGAUAUUCCUACAUGAGGAUCACCCAUGUUAGCAUGUAAGUAGGACAGAAGGACGUGGUAAAU | 695 | 79.9 |  | 
AUAAAACAAAACCACACAUGAGGAUCACCCAUGUCAAGAUUACAGGAUAUCCGGCAGAGAUGCAAGGAGAAGGGUGAUCCCAAA | 17.3 | 56.9 |  | 
AAAAGUUCAGGAUAUACAUGAGGAUCACCCAUGUAGAAAGGAAGUGUAAAAAAAAAGUGUAGAAGGGAGCAUGA |  |  | 31.7 | 29.1
GUCGUGAGACAGGAUAUCCAAUCUAAACACGAGGGAGAAGGGUCUACAUGAGGAUCACCCAUGUGGUCUCAAAA |  |  | 17.6 | 21.7
GUCACGAAUGUAGGAUAUCGAGUGGAAUACACUCGAGAAGGACAUGAGGAUCACCCAUGUCAAAUGAAAGAUAAUAAACGUGAC |  |  | 14.6 | 18.8
GAUUGUUUUUAGAAGGUGCCGACGAGAGUCGCAACAUGAGGAUCACCCAUGUGUCGGUGACGACGCAAGGAUAUGGAGGUGGUU | 174 | 79.8 |  | 

Sequence | apparent Kd [1] [nM] | apparent Kd [2] [nM] | apparent Kd [3] [nM] | apparent Kd [4] [nM]
ACCCAUGUCCAAGGAUAUGUACUCACAUGAGGAUCACCCAUGUAAAAGGGAGCAGAAGGUGGUACAUGUUAGAGAAUAAUAAAC | 129 | 11.4 |  | 
CCUCCACAUUAGGAUAUCGUCACAGAAAUGUGACGAGAAGGAAUGACAUGAGGAUCACCCAUGUUAUCGUGAUG |  |  | 21.2 | 54.9
GGGUUGUGAGGAUAUUAGUUGUACGUCAAUAGACGUAUAGGUGAGAAGGCACAUGAGGAUCACCCAUGUUCCUG |  |  | 23.8 | 56.9
GAUUAACAUGAGGAUCACCCAUGUGAGGAUAUUGACUUGCUCACUUUCCCAUUCGAGUCGAGAAGGCGCAUCUU |  |  | 28.7 | 29
AUUUGAAAGUCAGGAUAUGGUAGAUUAUUCUUAUCAGAAGGGAUUAUUAUACUCAAGUACAUGAGGAUCACCCAUGUUAAAUCA | 22.6 | 13 |  | 
GGACGGUUUGUCAGGAUAUGCUCUACCUCGGUAGAGCAGAAGGGACAUGAGGAUCACCCAUGUGAAAACUGUUC |  |  | 22.8 | 25.2
UUAGGUCGAAACAUGAGGAUCACCCAUGUGUUGUAAUUAACAUAGGAUAUGUUUAUACUUUUUGGGCAGAAGGAUGAUAUUGCU | 17.3 | 14 |  | 
GCAGCUAAUGCAGGAUAUCAGCACGUGUAGUGCUGAGAAGGGCACAUGAGGAUCACCCAUGUGAUCAAUUAAUUUUAAUGCUGC |  |  | 29 | 159
GAUAGACAUGAGGAUCACCCAUGUGAGGAUAUGCGUACGUUGUCCGUAGGCGACGUGCGCAGAAGGCGCGAGGU |  |  | 55.9 | 88.3
CUGGUGUGAGGAUAUCAAAGACCUCGGGAUAGUAGCGAGGAUGAGAAGGCACAUGAGGAUCACCCAUGUAACAA |  |  | 20.9 | 33.8
GCACUUAGAGUUGAACCGUUUCUAACAUGAGGAUCACCCAUGUAGGAUAUGCUAAUAGUAUUGAAGCAGAAGGACAAUAAGUGC |  |  | 4.59 | 5.01
CCUCCACAUGAGGAUCACCCAUGUCAGGAUAUCGUGUGCGCGUUUUCGGUCUUUCGCGCGAGAAGGGACGACUG |  |  | 27.3 | 28.4
UUGCUACAUGAGGAUCACCCAUGUCAGGAUAUAGUGCAUAGCGUGGAAGCUCUGUCGAUUAGAAGGGACUGUCU |  |  | 25.2 | 27.4
GGACGUCUCAUUAACAUGAGGAUCACCCAUGUCAAAAGACAUGAGGAUAUGGUUCCUAAUUGGAACCAGAAGGCAUGGACGUCC | 853 | 67.8 |  | 
CCGUUACAUGAGGAUCACCCAUGUGAGGAUAUCGGUGUGACUGGCAGCGUGCGGGACUCGAGAAGGCGCUUGGC |  |  | 48.5 | 48.4
GGAAAGUGAGGAUAUGGUAAUUUAAUUAUUAAUUAAUUAAUCCAGAAGGCACAUGAGGAUCACCCAUGUAAAUG |  |  | 35.9 | 61.5
GUGUACAGAGGAUAUACUCAUGGAGUUACGAAAGUAACUUCACAUGAGGAUCACCCAUGUAGAAGGCUGUACAC |  |  | 473 | 293
CUGUUAUAGGUCCAUUUUUUCAACAUGAGGAUCACCCAUGUGCAGGAUAUCGUGAUAAUUUUCAUCGAGAAGGGCAUAGUCACG |  |  | 24.9 | 40.1
UUGGACGUGGUAGGAUAUGUAGGAUAUUCCUACAUGAGGAUCACCCAUGUUGACAUGGAAGAAGGACAGAAGGACGAUGUCCAU | 112 | 35 |  | 
GAGUGGCGAUUAGGAUAUACAGUGAUAAUGAUAGUAGAAGGAAUUGACAUGAGGAUCACCCAUGUAGGACUAAUCCAGAGAGAG | 96.1 | 84.9 |  | 
UUCUUCUGAGGAUAUACAUAGAUUUACAUGAGGAUCACCCAUGUUCCUCUAUGUAUAAAUGUAGAAGGCAGAAGUU |  |  | 16.9 | 91.2
UGUUGUAUUACAGGAUAUCUAUUAGUUUAAUUUAGAGAAGGGUAUUCACAUGAGGAUCACCCAUGUAUAUACGAGGAAGUUGUG | 53 | 62.2 |  | 
GUCCGGCUGCCACAGGAUAUACGUGGAUCGACAUGAGGAUCACCCAUGUAUAUCCUAAUAAUUGCGUAGAAGGGUGGUCAGCCGG | 1040 | 109 |  | 
CAGUGCUGUUGAGAGGAUAUGCGGUGAUGGACAUGAGGAUCACCCAUGUUAGCGACAGCGUUACGGCAGAAGGCUCUACCCACUG | 49.4 | 22.4 |  | 
